Bioassay records (PubChem BioAssay)
SENP1 FRET inh: human SENP1 catalytic domain inhibitors, primary screen, biochemical, FRET, uHTS. Sentrin-specific protease 1 (Homo sapiens), Q9P0U3. recombinant SENP1 catalytic domain, CyPet-SUMO1-YPet FRET cleavage. inhibition, % at 10 µM. 0.21% of 360,000 active;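 active = inhibition at least 30% at 10 µM, raw YFP signal under a set limit, fluorescence ratio 0.5 to 1.5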
Target sequence (Q9P0U3 419-644 limits assumed): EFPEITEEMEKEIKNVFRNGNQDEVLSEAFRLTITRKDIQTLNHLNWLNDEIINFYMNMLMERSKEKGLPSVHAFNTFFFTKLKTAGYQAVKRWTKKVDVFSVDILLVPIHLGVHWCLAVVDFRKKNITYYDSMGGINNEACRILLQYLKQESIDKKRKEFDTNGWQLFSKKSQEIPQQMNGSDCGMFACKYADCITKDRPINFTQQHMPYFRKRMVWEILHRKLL
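system = hSENP1 catalytic domain, recombinant | reagent = SFCypet-SUMO1-SFYpet substrate at 25 nM | doses = one dose per compound, 10 µM, 0.5% DMSO | incubation = enzyme reaction for 50 min at room temperature, dark | measured by = FRET, CFP and YFP emission | controls = no-enzyme low, enzyme-DMSO high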
SENP6 inh: SENP6 protease inhibitors, primary screen, biochemical, luminescence, uHTS. Sentrin-specific protease 6 (Homo sapiens), Q9GZR1. Recombinant SENP6 catalytic domain, aminoluciferin luminescence. inhibition, % at 10 µM. 1.8% of 330,000 active. AID 2599, 2010;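 active = inhibition above about 50% at the single tested dose, limit read from the data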
SENP7 block: SENP7 protease inhibitors, primary screen, biochemical, luminescence, uHTS; Sentrin-specific protease 7 (Homo sapiens), Q9BQF6; recombinant SENP7, Z-RLRGG-aminoluciferin luminescence, 40 min; inhibition, % at 5 µM; 1.5% of 330,000 active;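 active = inhibition above about 50% at the single test dose, limit read from the data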
SENP8 block-1: SENP8 protease inhibitors, primary screen, biochemical, luminescence | Sentrin-specific protease 8 (Homo sapiens), Q96LD8 | purified SENP8, Z-RLRGG-aminoluciferin cleavage | inhibition, % at 10 µM | 1.2% of 330,000 active; in the data active = inhibition above about 50%
Target sequence (Q96LD8 whole entry, looked up): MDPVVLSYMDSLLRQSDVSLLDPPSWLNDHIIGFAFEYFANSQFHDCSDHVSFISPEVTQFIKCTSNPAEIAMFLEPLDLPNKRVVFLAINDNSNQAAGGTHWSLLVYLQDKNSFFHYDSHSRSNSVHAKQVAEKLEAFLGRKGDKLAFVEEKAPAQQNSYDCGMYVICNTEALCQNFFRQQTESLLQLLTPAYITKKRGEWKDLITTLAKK
UCH37 inh: inhibitors of human UCH37 deubiquitinase, primary screen, biochemical, Ub-AMC cleavage, fluorescence; Ubiquitin carboxyl-terminal hydrolase isozyme L5 (Homo sapiens), Q9Y5K5; purified proteasome/UCH37; inhibition, % (concentration not given with the values); 0.33% of 330,000 active; AID 588478, 2011;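 active = mean inhibition over replicate wells above about 20%, limit read from the data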
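Material: Human UCH37 enzyme supplied as purified proteasome complex | Schedule: 30 min compound-proteasome preincubation then 25 min substrate reaction, room temperature | Detection: AMC fluorescence from Ub-AMC cleavage, excitation 355 nm, emission 460 nm | Benchmarks: Wells without proteasome as full block, compound-free enzyme plus substrate as uninhibited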
SENP8 block-2: human SENP8 protease inhibitors, primary screen, biochemical, fluorescence, Nedd8 protein substrate, uHTS; Sentrin-specific protease 8 (Homo sapiens), Q96LD8; recombinant SENP8; inhibition, % at 20 µM; 0.64% of 360,000 active; in the data active = inhibition mostly above about 40%, no sharp cut-off; inactive = mostly below about 27%
SENP8 confirm: SENP8 protease inhibitors, retest, confirmation, biochemical, luminescence, single concentration; Recombinant SENP8, Z-RLRGG-aminoluciferin luminescence, 60 min; inhibition, % at 12.5 µM; 40% of 6,200 active; shares compounds with SENP7 block;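 active = mean inhibition across replicates above about 50%, limit read from the data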
SENP6 confirm: SENP6 protease inhibitors, confirmation, biochemical, luminescence, single concentration | shares compounds with SENP7 block | recombinant SENP6, Z-RLRGG-aminoluciferin luminescence | inhibition, % at 12.5 µM | 58% of 6,200 active | AID 488915, 2010
SENP7 confirm: SENP7 protease inhibitors, retest, confirmation, biochemical, luminescence, single concentration | shares compounds with SENP7 block | recombinant SENP7, Z-RLRGG-aminoluciferin luminescence, 40 min | 69% of 6,200 active | inhibition, % at 12.5 µM
Casp3 SENP sel: caspase-3 protease inhibitors, confirmation, selectivity assay for SENP inhibitor project, biochemical, single concentration; shares compounds with SENP7 block; purified caspase-3, Z-DEVD-aminoluciferin luminescence, 60 min; inhibition, % at 12.5 µM; 60% of 6,200 active; AID 488918, 2010;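 active = mean inhibition above about 50%, limit read from the data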
Luc interf: counter-screen for SENP inhibitors: luminescence interference; 39% of 6,200 active; AID 488919; inhibition, % at 12.5 µM; Pre-incubated SENP8/Z-RLRGG-aminoluciferin, luciferase luminescence interference; shares compounds with SENP7 block;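 active = mean inhibition above about 50% when retested at one dose, limit read from the data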
Hits are given with their value; i = inactive; nt = no result shown. In the library only some 2.6% were active in any assay of this set; here they are far more common.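 Rule for the calls, unless noted: active = mean inhibition above about 50% in the one-dose retest (limit read from the data); inactive = the rest.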

SMILES	SENP1 FRET inh	SENP6 inh	SENP7 block	SENP8 block-1	UCH37 inh	SENP8 block-2	SENP8 confirm	SENP6 confirm	SENP7 confirm	Casp3 SENP sel	Luc interf
COc1ccc(C2C(=O)c3ccccc3C2=O)cc1	i	57	i	62	i	i	i	67	91	84	62
COC/C=C/C1=CC2=CC(=O)C(C)(OC(=O)c3cnc4ccccc4n3)C(=O)C2=CN1c1ccccc1 (stereo not drawn)	nt	i	i	63.7	i	nt	i	i	i	i	i
CCOC(=O)Nc1ccc2c(c1)N(C(=O)CN(CC)CC)c1ccccc1CC2	i	i	i	i	i	i	nt	nt	nt	nt	nt
Cc1cc(C)n(C(C)CC(=O)N2CCc3ccccc32)n1 (stereo not drawn)	i	i	i	i	i	i	nt	nt	nt	nt	nt
ON=C(Cc1cscn1)c1ccc(O)cc1O	nt	nt	nt	nt	i	nt	nt	nt	nt	nt	nt
N/C(=N\OC(=O)c1ccc(Cl)c([N+](=O)[O-])c1)c1ccccn1	i	i	i	i	nt	i	nt	nt	nt	nt	nt
Cn1c2ccccc2c2cc(C=NNC(=O)c3ccc(O)cc3O)ccc21	nt	nt	nt	nt	i	nt	nt	nt	nt	nt	nt
Cc1ccc2sc(NNC(=O)C3COc4ccccc4O3)nc2c1C (stereo not drawn)	i	i	i	i	i	i	nt	nt	nt	nt	nt
CC(C)N(C(=O)Nc1ccc2nsnc2c1)C(C)C	nt	98.1	95.3	97.2	i	nt	82.6	89.0	74.6	i	i
CCCn1c(O)c(N=Nc2ccc3ccccc3n2)c2ccccc21	i	95	93	85	i	i	i	57	61	70	i
Cc1nnc(-c2ccccc2)o1	i	i	i	i	i	i	nt	nt	nt	nt	nt
COc1ccc(NCc2ccc([N+](=O)[O-])s2)cc1	i	i	i	i	i	i	nt	nt	nt	nt	nt
Cc1ccc(-c2nnc(SCC(=O)NN=Cc3c(C)nn(-c4ccccc4)c3C)n2-c2ccc(C)cc2)cc1	nt	nt	nt	nt	i	nt	nt	nt	nt	nt	nt
Fc1ccccc1NC(=S)NN=Cc1ccccc1Br	nt	nt	nt	nt	i	nt	nt	nt	nt	nt	nt
COc1ccc2nc(Nc3ccc4c(c3)OCO4)sc2c1	i	i	58.4	i	i	i	i	i	i	i	i
CCCCCc1ccc(-c2ccc(/C=C/C(=O)O)cc2)nc1	i	75.5	i	i	i	i	76.5	67.8	87.9	i	i
CC(C)Oc1ccccc1C=NNC(=O)c1ccccc1Cl	nt	nt	nt	nt	i	nt	nt	nt	nt	nt	nt
CC(C(=O)O)c1ccc(C(=O)c2ccccc2)s1 (stereo not drawn)	i	68	i	52	i	i	62	52	79	88	61
Cc1[nH]n(-c2ccc([N+](=O)[O-])cc2)c(=O)c1C=NCC1CCCO1 (stereo not drawn)	i	i	i	i	i	i	nt	nt	nt	nt	nt
COc1ccc2occ(C(=O)c3ccc(N)cc3)c2c1	i	i	53	i	i	i	55	54	82	i	65
CCCCc1nc2cc(C(=O)N3CCCC3)ccc2o1	i	i	i	i	i	i	nt	nt	nt	nt	nt
CC(=O)c1c(C)oc2ccc(OCc3ccccc3)cc12	i	55	i	i	i	i	i	i	68	i	i
